In ChEMBL document CHEMBL5038677, “Identification and In Silico Binding Study of a Highly Potent DENV NS2B-NS3 Covalent Inhibitor” (ACS Med Chem Lett, 2022):
Calls of active or inactive are those of the source. The rule behind the calls is not given here.

How the values were obtained:
[1] = target: Genome polyprotein (dengue virus type 2) (UniProt P29990); assay: Inhibition of DENV NS2B-NS3 protease assessed as fluorescence emission using benzoyl-Nle-Lys-Arg-Arg-AMC as substrate at 150 nM preincubated with enzyme for 60 min followed by substrate addition and measured for 15 min by fluorimetric assay
In short: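 The substrate is cleaved to release fluorescent AMC, and fluorescence intensity is the read-out. Percent inhibition is taken from triplicate measurements at 150 nM compound.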

Genome polyprotein [2] = target: T1, Genome polyprotein (dengue virus type 2, UniProt P29990); assay: Inhibition of DENV NS2B-NS3 protease assessed as fluorescence emission using benzoyl-Nle-Lys-Arg-Arg-AMC as substrate preincubated with enzyme for 60 min followed by substrate addition and measured for 15 min by fluorimetric assay
In short: (§1)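 Fluorometric protease assay reading the fluorescence of product released from benzoyl-Nle-Lys-Arg-Arg-AMC cleavage, with aprotinin as a positive control. Percent inhibition was taken from triplicate measurements at 150 nM inhibitor. IC50 values were determined by a similar method for selected compounds.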

BHK-21 [3] = assay: Cytoprotective activity against DENV infected hamster BHK-21 cells assessed as cell survival rate at 5 uM incubated for 5 days measured by CCK-8 assay; format: functional, cell-based; conditions: Mesocricetus auratus, time 5.0 day
In short: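 BHK-21 cells are infected with DENV and treated with compound at 5 μM. Cell viability is read by CCK-8. Survival rate is compared against the virus-infection control.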

[4] = target: Genome polyprotein (dengue virus type 2) (UniProt P29990); assay: Inhibition of DENV NS2B-NS3 protease assessed as inactivation constant using benzoyl-Nle-Lys-Arg-Arg-AMC as substrate incubated for 60 min by measuring fluorescence intensity
In short: (§2)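 Time-dependent inactivation of DENV NS2B-NS3 protease was followed by fluorescence from cleavage of benzoyl-Nle-Lys-Arg-Arg-AMC at several inhibitor concentrations. kobs values were obtained at each concentration and plotted against inhibitor concentration to derive kinact, Ki and the second-order rate constant kinact/Ki.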

[5] = target: Genome polyprotein (dengue virus type 2) (UniProt P29990); assay: Inhibition of DENV NS2B-NS3 protease assessed as fluorescence emission using benzoyl-Nle-Lys-Arg-Arg-AMC as substrate at 1.4 to 16.7 uM by fluorimetric assay; conditions: dose 1.4-16.7 µM, time min <=60, TDE = time-dependent effect
BHK-21 [6] = assay: Cytotoxicity against DENV infected hamster BHK-21 cells assessed as cell survival rate at 5 uM incubated for 5 days measured by CCK-8 assay; format: toxicity, cell-based, Mesocricetus auratus; conditions: bhk-21, 120 h, time 5 day
[7] = target: Genome polyprotein (dengue virus type 2) (UniProt P29990); assay: Inhibition of DENV NS2B-NS3 protease assessed as ratio of Kinact/Ki using benzoyl-Nle-Lys-Arg-Arg-AMC as substrate incubated for 60 min by measuring fluorescence intensity; in short: as §2
Genome polyprotein [8] = target: T1, Genome polyprotein; assay: Binding affinity to DENV NS2B-NS3 protease assessed as inhibition constant using benzoyl-Nle-Lys-Arg-Arg-AMC as substrate incubated for 60 min by measuring fluorescence intensity; in short: as §2
Genome polyprotein [9] = target: T1, Genome polyprotein; assay: Inhibition of DENV2 NS2B-NS3 protease expressed in Escherichia coli assessed as fluorescence emission using Bz-nKRR-AMC as substrate by microplate reader assay; in short: as §1

Row | Compound | inhibition [1] | also measured
1 | Nc1cc(OC(=O)c2ccc([N+](=O)[O-])cc2)nn1S(=O)(=O)c1ccc(Cl)cc1 | 13.2% | 
2 | Nc1cc(OC(=O)c2ccc([N+](=O)[O-])cc2)nn1S(=O)(=O)c1ccc(C(F)(F)F)cc1 | 22% | 
3 | CCOc1ccc(S(=O)(=O)n2nc(OC(=O)c3ccc([N+](=O)[O-])cc3)cc2N)cc1 | 32.6% | 
4 | CCOc1ccc(S(=O)(=O)n2nc(OC(=O)c3ccc(OC)cc3)cc2N)cc1 | 43.6% | 
5 | Nc1cc(OC(=O)c2ccc(-c3ccccc3)cc2)nn1S(=O)(=O)c1ccc(C(F)(F)F)cc1 | 41.2% | 
6 | Nc1ccc(C(=O)Oc2cc(N)n(S(=O)(=O)c3ccc(F)cc3)n2)cc1 | 87.8% | 
7 | CC(C)(C)c1ccc(S(=O)(=O)n2nc(OC(=O)c3ccc(-c4ccccc4)cc3)cc2N)cc1 | 59.8% | 
8 | CCOc1ccc(S(=O)(=O)n2nc(OC(=O)c3ccc(-c4ccccc4)cc3)cc2N)cc1 | 100% | IC50 (Genome polyprotein [2]): 6 nM; Activity (BHK-21 [3]): Active; Kinact [4]: 1.05 10^-3/s; inhibition [5]: Tde; Activity (BHK-21 [6]): Non-Toxic; Ratio [7]: 1580; Ki (Genome polyprotein [8]): 665 nM
9 | CCOc1ccc(S(=O)(=O)n2nc(OC(=O)c3ccc(N)cc3)cc2N)cc1 | 71.9% | 
10 | Nc1cc(OC(=O)c2ccc(-c3ccccc3)cc2)nn1S(=O)(=O)c1ccccc1 | 100% | IC50 (Genome polyprotein [2]): 12 nM
11 | Nc1ccc(C(=O)Oc2cc(N)n(S(=O)(=O)c3ccc(Oc4ccccc4)cc3)n2)cc1 | 100% | IC50 (Genome polyprotein [2]): 9 nM
12 | COc1ccc(C(=O)Oc2cc(N)n(S(=O)(=O)c3ccc(Oc4ccccc4)cc3)n2)cc1 | 76.7% | 
13 | Nc1ccc(C(=O)Oc2cc(N)n(S(=O)(=O)c3ccccc3)n2)cc1 | 76.4% | 
14 | CC(C)(C)c1ccc(S(=O)(=O)n2nc(OC(=O)c3ccc(N)cc3)cc2N)cc1 | 88.1% | 
15 | Cc1ccc(C(=O)Oc2cc(N)n(S(=O)(=O)c3ccc(C(F)(F)F)cc3)n2)cc1 | 19.3% | 
16 | COc1ccc(C(=O)Oc2cc(N)n(S(=O)(=O)c3ccc(C(F)(F)F)cc3)n2)cc1 | 16.1% | 
17 | Nc1ccc(C(=O)Oc2cc(N)n(S(=O)(=O)c3ccc(Cl)cc3)n2)cc1 | 85.6% | 
18 | Nc1ccc(C(=O)Oc2cc(N)n(S(=O)(=O)c3ccc(Br)cc3)n2)cc1 | 100% | IC50 (Genome polyprotein [2]): 74 nM
19 | Nc1cc(OC(=O)c2ccc([N+](=O)[O-])cc2)nn1S(=O)(=O)c1ccc(Oc2ccccc2)cc1 | 64.3% | 
20 | CC(C)(C)c1ccc(S(=O)(=O)n2nc(OC(=O)c3ccc([N+](=O)[O-])cc3)cc2N)cc1 | 20.4% | 
21 | Cc1ccc(C(=O)Oc2cc(N)n(S(=O)(=O)c3ccc(Oc4ccccc4)cc3)n2)cc1 | 81% | 
22 | CCOc1ccc(S(=O)(=O)n2nc(OC(=O)c3ccc(C)cc3)cc2N)cc1 | 42.1% | 
23 | Nc1cc(OC(=O)c2ccc(-c3ccccc3)cc2)nn1S(=O)(=O)c1ccc(Oc2ccccc2)cc1 | 95% | 
24 | Nc1cc(OC(=O)c2ccc([N+](=O)[O-])cc2)nn1S(=O)(=O)c1ccccc1 | 27.3% | 
25 | Nc1cc(OC(=O)c2ccc([N+](=O)[O-])cc2)nn1S(=O)(=O)c1ccc(Br)cc1 | 17.3% | 
26 | Nc1ccc(C(=O)Oc2cc(N)n(S(=O)(=O)c3ccc(C(F)(F)F)cc3)n2)cc1 | 52.6% | 
27 | COc1ccc(S(=O)(=O)n2nc(OC(=O)c3ccc(-c4ccccc4)cc3)cc2N)cc1 | 59.7% | IC50 (Genome polyprotein [2]): 500 nM; IC50 (Genome polyprotein [9]): 500 nM; Kinact [4]: 1.13 10^-3/s; inhibition [5]: Tde; Ratio [7]: 156; Ki (Genome polyprotein [8]): 7250 nM
28 | COc1ccc(S(=O)(=O)n2nc(OC(=O)c3ccc(N)cc3)cc2N)cc1 | 68.5% | 
